Test results: ChEMBL document CHEMBL3588850, “Multivalent Amino Sugars to Recognize Different TAR RNA Conformations” (Medchemcomm, 2014)

Legend:
[1] = biological target: Nucleic Acid; test: Binding affinity to wild type HIV1 TAR RNA at pH 6.8 by ethidium bromide displacement assay; format: nucleic-acid assay, Human immunodeficiency virus 1
Method in brief: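 TAR RNA (200 nM/strand) and EtBr (5 μM) in 100 mM KCl, 10 mM SC, 0.5 mM EDTA, pH 6.8, titrated with ligand aliquots (at most 4% v/v). Fluorescence excited at 545 nm and read at 610 nm. IC50 is the ligand concentration that displaces 50% of EtBr, taken from a sigmoidal fit of fraction displaced versus log ligand concentration.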

[2] = biological target: Nucleic Acid; test: Binding affinity to HIV1 TAR RNA bulgeless mutant at pH 6.8 by ethidium bromide displacement assay; format: nucleic-acid assay, Human immunodeficiency virus 1
Method in brief: (§1)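 Synthetic 2′-ACE-protected TAR RNA, deprotected, heated 98 °C 5 min, then ice-cooled 15 min. TAR RNA at 200 nM/strand with ethidium bromide 5 μM in 100 mM KCl, 10 mM SC, 0.5 mM EDTA, pH 6.8. Ligand added stepwise, ≤4% v/v. Excitation 545 nm, emission 580–660 nm, intensity at 610 nm normalized. IC50 from sigmoidal fit of fraction EtBr displaced vs log ligand; association constants from Scatchard analysis.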

[3] = biological target: Nucleic Acid; test: Binding affinity to HIV1 TAR RNA tetraloop mutant at pH 6.8 by ethidium bromide displacement assay; format: nucleic-acid assay, Human immunodeficiency virus 1; method in brief: as §1
[4] = biological target: Nucleic Acid; test: Binding affinity to HIV1 TAR RNA bulgeless tetraloop mutant at pH 6.8 by ethidium bromide displacement assay; format: nucleic-acid assay, Human immunodeficiency virus 1; method in brief: as §1
[5] = biological target: Nucleic Acid; test: Binding affinity to HIV1 TAR RNA U3 bulge mutant at pH 6.8 by ethidium bromide displacement assay; format: nucleic-acid assay, Human immunodeficiency virus 1; method in brief: as §1
[6] = system: Nucleic Acid; test: Binding affinity to wild type HIV1 TAR RNA assessed as association constant at pH 6.8 by ethidium bromide displacement assay based Scatchard analysis method; format: nucleic-acid assay; settings: Human immunodeficiency virus 1
Method in brief: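 Ethidium bromide displacement: 5 μM EtBr with TAR RNA at 200 nM/strand (under 20% of EtBr bound) in 100 mM KCl, 10 mM SC, 0.5 mM EDTA, pH 6.8. Ligand added in concentrated aliquots, at most 4% v/v. Excitation 545 nm, emission 580–660 nm, intensity at 610 nm. Association constant obtained by Scatchard analysis of the titration data.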

[7] = system: Nucleic Acid; test: Binding affinity to HIV1 TAR RNA bulgeless mutant assessed as association constant at pH 6.8 by ethidium bromide displacement assay based Scatchard analysis method; format: nucleic-acid assay; settings: Human immunodeficiency virus 1; method in brief: as §1
[8] = system: Nucleic Acid; test: Binding affinity to HIV1 TAR RNA tetraloop mutant assessed as association constant at pH 6.8 by ethidium bromide displacement assay based Scatchard analysis method; format: nucleic-acid assay; settings: Human immunodeficiency virus 1; method in brief: as §1
[9] = system: Nucleic Acid; test: Binding affinity to HIV1 TAR RNA bulgeless tetraloop mutant assessed as association constant at pH 6.8 by ethidium bromide displacement assay based Scatchard analysis method; format: nucleic-acid assay; settings: Human immunodeficiency virus 1; method in brief: as §1
[10] = system: Nucleic Acid; test: Binding affinity to HIV1 TAR RNA U3 bulge mutant at assessed as association constant at pH 6.8 by ethidium bromide displacement assay based Scatchard analysis method; format: nucleic-acid assay; settings: Human immunodeficiency virus 1; method in brief: as §1
[11] = system: Human immunodeficiency virus 1; test: Induction of thermal stability changes in wild type HIV1 TAR RNA assessed as change in melting temperature using 1 molar equivalents of compound pre-incubated for 4 hrs at pH 6.8 at 4 degC before test by UV thermal denaturation assay
[12] = system: Human immunodeficiency virus 1; test: Induction of thermal stability changes in HIV1 TAR RNA U3 bulge mutant assessed as change in melting temperature using 1 molar equivalents of compound pre-incubated for 4 hrs at pH 6.8 at 4 degC before test by UV thermal denaturation assay
Method in brief: (§2)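 TAR RNA mutants at 1 μM/strand mixed with 1 or 2 molar equivalents of ligand in 100 mM KCl, 10 mM SC, 0.5 mM EDTA, pH 6.8, then held 4 h at 4 °C. Absorbance at 260 nm in 1 cm cuvettes, 15–100 °C, heating 0.3 °C/min. Tm taken from first-derivative plots and compared with the no-ligand sample.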

[13] = system: Human immunodeficiency virus 1; test: Induction of thermal stability changes in HIV1 TAR RNA tetraloop mutant assessed as change in melting temperature using 1 molar equivalents of compound pre-incubated for 4 hrs at pH 6.8 at 4 degC before test by UV thermal denaturation assay; method in brief: as §2
[14] = system: Human immunodeficiency virus 1; test: Induction of thermal stability changes in HIV1 TAR RNA bulgeless mutant assessed as change in melting temperature using 1 molar equivalents of compound pre-incubated for 4 hrs at pH 6.8 at 4 degC before test by UV thermal denaturation assay; method in brief: as §2
[15] = system: Human immunodeficiency virus 1; test: Induction of thermal stability changes in HIV1 TAR RNA bulgeless tetraloop mutant assessed as change in melting temperature using 1 molar equivalents of compound pre-incubated for 4 hrs at pH 6.8 at 4 degC before test by UV thermal denaturation assay; method in brief: as §2
[16] = system: Human immunodeficiency virus 1; test: Induction of thermal stability changes in wild type HIV1 TAR RNA assessed as change in melting temperature using 2 molar equivalents of compound pre-incubated for 4 hrs at pH 6.8 at 4 degC before test by UV thermal denaturation assay
[17] = system: Human immunodeficiency virus 1; test: Induction of thermal stability changes in HIV1 TAR RNA U3 bulge mutant assessed as change in melting temperature using 2 molar equivalents of compound pre-incubated for 4 hrs at pH 6.8 at 4 degC before test by UV thermal denaturation assay; method in brief: as §2
[18] = system: Human immunodeficiency virus 1; test: Induction of thermal stability changes in HIV1 TAR RNA tetraloop mutant assessed as change in melting temperature using 2 molar equivalents of compound pre-incubated for 4 hrs at pH 6.8 at 4 degC before test by UV thermal denaturation assay; method in brief: as §2

## C/C(CCc1cn(C[C@H]2O[C@@H](O[C@@H]3[C@@H](O)[C@H](N)C[C@H](N)[C@H]3O[C@H]3O[C@H](CN)[C@@H](O)[C@H](O)[C@H]3N)[C@H](O)[C@@H]2O[C@H]2O[C@@H](CN)[C@@H](O)[C@H](O)[C@H]2N)nn1)=C(/C)CCc1cn(C[C@H]2O[C@@H](O[C@@H]3[C@@H](O)[C@H](N)C[C@H](N)[C@H]3O[C@H]3O[C@H](CN)[C@@H](O)[C@H](O)[C@H]3N)[C@H](O)[C@@H]2O[C@H]2O[C@@H](CN)[C@@H](O)[C@H](O)[C@H]2N)nn1
[1]
  IC50: 146 nM
[2]
  IC50: 142 nM
[3]
  IC50: 210 nM
[4]
  IC50: 162 nM
[5]
  IC50: 338 nM
[6]
  K: 1.1 ×10⁷ /M
[7]
  K: 3.6 ×10⁷ /M
[8]
  K: 3.5 ×10⁶ /M
[9]
  K: 2.8 ×10⁷ /M
[10]
  K: 2.6 ×10⁶ /M

## NC[C@@H]1O[C@H](O[C@H]2[C@@H](O)[C@H](O[C@@H]3[C@@H](O)[C@H](N)C[C@H](N)[C@H]3O[C@H]3O[C@H](CN)[C@@H](O)[C@H](O)[C@H]3N)O[C@@H]2CO)[C@H](N)[C@@H](O)[C@@H]1O [FRAMYCETIN]
[11]
  ΔTm: 0.2 °C
[12]
  ΔTm: 0 °C
[13]
  ΔTm: 1 °C
[14]
  ΔTm: 1 °C
[15]
  ΔTm: 0 °C
[16]
  ΔTm: 0.5 °C
[17]
  ΔTm: 1 °C
[18]
  ΔTm: 1 °C
[1]
  IC50: 378 nM
[2]
  IC50: 150 nM
[3]
  IC50: 684 nM
[4]
  IC50: 192 nM
[7]
  K: 3 ×10⁷ /M
[9]
  K: 1.6 ×10⁷ /M

## NC[C@@H]1O[C@H](O[C@H]2[C@@H](O)[C@H](O[C@@H]3[C@@H](O)[C@H](N)C[C@H](N)[C@H]3O[C@H]3O[C@H](CN)[C@@H](O)[C@H](O)[C@H]3N)O[C@@H]2Cn2cc(CCCc3cn(C[C@H]4O[C@@H](O[C@@H]5[C@@H](O)[C@H](N)C[C@H](N)[C@H]5O[C@H]5O[C@H](CN)[C@@H](O)[C@H](O)[C@H]5N)[C@H](O)[C@@H]4O[C@H]4O[C@@H](CN)[C@@H](O)[C@H](O)[C@H]4N)nn3)nn2)[C@H](N)[C@@H](O)[C@@H]1O
[1]
  IC50: 118 nM
[2]
  IC50: 134 nM
[3]
  IC50: 190 nM
[4]
  IC50: 146 nM
[5]
  IC50: 224 nM
[6]
  K: 7.1 ×10⁷ /M
[7]
  K: 8.9 ×10⁷ /M
[8]
  K: 1.4 ×10⁷ /M
[9]
  K: 7.5 ×10⁷ /M
[10]
  K: 6.9 ×10⁶ /M

## NC[C@@H]1O[C@H](O[C@H]2[C@@H](O)[C@H](O[C@@H]3[C@@H](O)[C@H](N)C[C@H](N)[C@H]3O[C@H]3O[C@H](CN)[C@@H](O)[C@H](O)[C@H]3N)O[C@@H]2Cn2cc(CCCCCCc3cn(C[C@H]4O[C@@H](O[C@@H]5[C@@H](O)[C@H](N)C[C@H](N)[C@H]5O[C@H]5O[C@H](CN)[C@@H](O)[C@H](O)[C@H]5N)[C@H](O)[C@@H]4O[C@H]4O[C@@H](CN)[C@@H](O)[C@H](O)[C@H]4N)nn3)nn2)[C@H](N)[C@@H](O)[C@@H]1O
[1]
  IC50: 126 nM
[2]
  IC50: 146 nM
[3]
  IC50: 214 nM
[4]
  IC50: 150 nM
[5]
  IC50: 256 nM
[6]
  K: 6.6 ×10⁷ /M
[7]
  K: 6.3 ×10⁷ /M
[8]
  K: 5 ×10⁶ /M
[9]
  K: 5.9 ×10⁷ /M
[10]
  K: 3.8 ×10⁶ /M

## NC[C@@H]1O[C@H](O[C@H]2[C@@H](O)[C@H](O[C@@H]3[C@@H](O)[C@H](N)C[C@H](N)[C@H]3O[C@H]3O[C@H](CN)[C@@H](O)[C@H](O)[C@H]3N)O[C@@H]2Cn2cc(COCCCCCCCCCCCCOCc3cn(C[C@H]4O[C@@H](O[C@@H]5[C@@H](O)[C@H](N)C[C@H](N)[C@H]5O[C@H]5O[C@H](CN)[C@@H](O)[C@H](O)[C@H]5N)[C@H](O)[C@@H]4O[C@H]4O[C@@H](CN)[C@@H](O)[C@H](O)[C@H]4N)nn3)nn2)[C@H](N)[C@@H](O)[C@@H]1O
[1]
  IC50: 144 nM
[3]
  IC50: 300 nM
[4]
  IC50: 158 nM
[5]
  IC50: 326 nM
[6]
  K: 2.5 ×10⁷ /M
[7]
  K: 4.4 ×10⁷ /M
[8]
  K: 2 ×10⁶ /M
[9]
  K: 2.7 ×10⁷ /M
[10]
  K: 1.5 ×10⁶ /M
